Screening results deposited in PubChem BioAssay by several laboratories.
This is a sample that favours compounds with a hit; in the whole collection about 2.1% have one here.
CXCR6 inh: CXCR6 receptor inhibitors, primary screen, cell-based, beta-arrestin, luminescence, CHO-K1 PathHunter, 1536-well | C-X-C chemokine receptor type 6 (Homo sapiens), O00574 | inhibition, % at 20 µM | 360,000 compounds, 0.36% hits; in the data active = inhibition above about 34%, passing the limit was not always enough;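 also: antagonist mode with CXCL16 agonist at 10 nM final; 0% = 10 nM CXCL16 with DMSO and 100% = unstimulated wells without agonist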
EBI2 antag: EBI2 receptor antagonists, beta-arrestin recruitment, primary screen, cell-based, luminescence, 7a,25-OHC stimulation, uHTS | inhibition, % at 5 µM | 360,000 compounds, 0.81% hits | 7a,25-OHC stimulated | G-protein coupled receptor 183 (Homo sapiens), P32249; in the data active = inhibition above about 38%;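 also: enzyme fragment complementation signal reports receptor beta-arrestin coupling in cells; 0% = agonist plus DMSO wells and 100% = wells without agonist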
APJ antag: antagonists of human apelin receptor APJ, primary screen, CHO-K1 cells, beta-arrestin complementation, luminescence. inhibition, % at 20 µM. 330,000 compounds, 0.32% hits. AID 2521, 2010;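 active = inhibition above about 40% at 20 µM, limit read from the data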;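 also: cells challenged with 10 nM apelin-13 agonist together with compound; plate controls were apelin-13 plus DMSO wells for no effect and DMSO wells lacking apelin-13 for full effect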
APJ agonist: agonists of human apelin receptor APJ, primary screen, CHO-K1 cells, PathHunter beta-arrestin, luminescence; P35414; 0% DMSO wells, 100% apelin; activation, % at 20 µM; 330,000 compounds, 0.11% hits;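 active = activation more than six SD over the plate average, tested at 20 µM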;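 also: 0% = DMSO alone and 100% = apelin-13 at 10 nM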
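Incubation: overnight seeding, 90 min compound at 25 °C, 1 h detection; test system: PathHunter CHO-K1 APJ (AGTRL-1) beta-arrestin reporter cells; amount: 1000 cells/well; doses: one dose, 20 µM compound, 1% DMSO; measured by: beta-gal luminescence; measure: agonist-driven arrestin binding to APJ; benchmarks: negative DMSO alone, positive Apelin-13 at 10 nM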
CCR6 antagonist: CCR6 receptor antagonists, primary screen, cell-based, CHO-K1, luminescence, beta-arrestin, uHTS; 340,000 compounds, 0.49% hits; CHO-K1 CCR6 PathHunter beta-arrestin, CCL20-stimulated; C-C chemokine receptor type 6 (Homo sapiens), P51684; inhibition, % at 20 µM; AID 493098, 2011;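 active = compounds whose inhibition of the agonist-driven luminescence signal at 20 µM reaches about 50%, limit read from the data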;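 also: cells stimulated with CCL20 at 14 nM final; plate controls were DMSO with CCL20 for no effect and DMSO without agonist for full effect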
Target sequence (P51684 whole entry, looked up): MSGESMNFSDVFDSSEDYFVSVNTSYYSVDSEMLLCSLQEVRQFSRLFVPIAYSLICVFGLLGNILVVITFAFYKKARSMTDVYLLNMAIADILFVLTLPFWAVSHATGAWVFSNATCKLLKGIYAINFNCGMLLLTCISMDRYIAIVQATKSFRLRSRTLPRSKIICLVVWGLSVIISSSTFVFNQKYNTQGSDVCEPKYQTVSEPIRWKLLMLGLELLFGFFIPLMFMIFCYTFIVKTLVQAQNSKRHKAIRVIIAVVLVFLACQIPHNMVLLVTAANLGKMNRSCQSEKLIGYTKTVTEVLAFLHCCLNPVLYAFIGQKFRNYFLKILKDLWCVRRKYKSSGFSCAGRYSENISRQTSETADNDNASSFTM
m5-HT2A agonist: mouse Htr2a agonists via beta-arrestin recruitment, primary screen, cell-based, luminescence. 5-hydroxytryptamine receptor 2A (Mus musculus), P35363. CHO-K1 mHTR2A beta-arrestin complementation; percent of 30 µM serotonin response. AID 624169, 2012. 360,000 compounds, 0.66% hits. activation, % at 7.6 µM;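 active = activation above a run cutoff, the mean activation of all tested compounds plus 3 SD, cut at about 14% in these data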;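 also: 0% = plate median of compound wells and 100% = 30 µM serotonin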
APJ antag conf: APJ antagonists blocking beta-arrestin recruitment, confirmation, cell-based, luminescence, single concentration, uHTS hits; shares compounds with APJ antag; inhibition, % at 20 µM; 950 compounds, 66% hits; antagonist mode; in the data active = inhibition above about 50%
An asterisk follows results filed as active; · = no result given.

SMILES	CXCR6 inh	EBI2 antag	APJ antag	APJ agonist	CCR6 antagonist	m5-HT2A agonist	APJ antag conf
CCOc1ccc(N2C(=O)CC(Cc3ccc(Br)cc3)C2=O)cc1 (stereo unspecified)	2	8	65*	-3	-2	0	36
Cc1cc(C)n(CCc2nc(-c3ccco3)cs2)n1	7	-5	56*	-11	18	-2	20
O=C(NCc1ccccn1)C1CCCN(S(=O)(=O)c2ccc(Br)cc2)C1 (stereo unspecified)	-11	-3	13	-2	-7	-1	·
CCCNC(=O)C1CN(S(=O)(=O)c2ccccc2)CCN1S(=O)(=O)c1ccccc1 (stereo unspecified)	0	3	-3	1	-7	5	·
CCOC(=O)N1CCN(S(=O)(=O)c2ccc(C(=O)NNc3nc4ccc(Cl)cc4s3)cc2)CC1	7	-3	4	7	14	3	·
CCN1CCc2c(C#N)c(N3CCCCC3)nc(NCc3ccccc3)c2C1	7	8	1	-1	23	-11	·
CCC(CO)NC(=O)c1ccc(-c2nn(C)c(=O)c3ccccc23)cc1 (stereo unspecified)	3	-3	50*	1	-6	-3	16
O=C1CN(C(=O)c2ccc(Cl)c([N+](=O)[O-])c2)c2ccccc2N1	3	-16	41*	-1	4	5	-8
CCC[N+](CC#Cc1ccccc1)(CCC)CC(=O)c1ccc(Cl)cc1	15	9	60*	-11	43	-1	53*
CCCc1cc(=O)n2[nH]cc(-c3ccc(Cl)cc3)c2n1	14	0	4	-2	26	0	·
CCCCNc1c(-c2ccc(SC(C)CC)cc2)nc2ccc(Cl)cn12 (stereo unspecified)	4	12	·	·	·	-2	·
CC(=O)Nc1ccc(NC(=O)C2(C)CC2(Cl)Cl)cc1 (stereo unspecified)	-4	-2	91*	1	7	0	33
O=C(c1ccccc1)c1cccn1CC(=O)N1CCc2ccccc2C1	48*	12	50*	-6	51*	-9	94*
CCOc1ccccc1NC1=CC(=O)CC(c2ccccc2)C1 (stereo unspecified)	-3	15	-1	-8	15	7	·
C(=C\c1ccccc1)/CN1CCN(C(c2cc3ccccc3o2)c2nnnn2C2CCCCC2)CC1 (stereo unspecified)	2	30	·	·	·	2	·
COc1cccc2cc(C(=O)c3ccccc3)oc12	3	1	-2	-4	-11	1	·
Cc1ccc(-c2cc3c(nn2)-c2ccccc2C3=O)cc1	9	60*	43*	-13	46	-10	147*
COc1ccc(NC(=O)CN(C)C(C)C(=O)N2CCCCC2)cc1 (stereo unspecified)	-2	-1	-12	-1	9	2	·
CC(C)C(NC(=O)c1ccc(C(C)(C)C)cc1)C(=O)NCc1ccccn1 (stereo unspecified)	4	6	41*	-6	11	-2	16
Cn1c2ccc(F)cc2c2nnc(SCCN3CCOCC3)nc21	-2	1	18	-2	4	1	·
COc1cc(SC)ccc1C(=O)OCC(=O)NCC(C)C	3	-4	41*	-2	2	0	-3
O=C(COc1ccc(S(=O)(=O)N2CCCC2)cc1)N1CCCC1	-5	-2	-13	0	-3	2	·
Cc1ccc(C(=O)CNc2ccccc2C)cc1	58*	0	76*	-15	86*	2	120*
O=C1Nc2ccc(F)cc2C12Nc1ccccc1-c1nnc(SCc3ccccc3)nc1O2 (stereo unspecified)	5	19	32	-12	30	-5	·
CCOc1ccc2oc(C(=O)NNC(=O)c3csc(N4CCOCC4)n3)c(C)c2c1	6	-8	17	-3	3	3	·
SMILES	CXCR6 inh	EBI2 antag	APJ antag	APJ agonist	CCR6 antagonist	m5-HT2A agonist	APJ antag conf
Cc1c(N=Cc2cc(Br)cc(Br)c2O)cccc1C(=O)O	18	-22	4	-3	24	3	·
O=[N+]([O-])c1ccc(NNC(=S)Nc2ccccc2)cc1	38	8	43*	-11	67*	-3	99*
FC(F)(F)c1cccc(Cc2noc(CN(Cc3ccccn3)CC3CCCO3)n2)c1 (stereo unspecified)	4	-13	-9	-6	10	0	·
Cc1ccccc1NCC(=O)c1ccc(Br)cc1	22	9	46*	-14	49	4	99*
Cc1nn(CCC(=O)NNC(=S)Nc2ccccc2)c(C)c1Br	8	5	47*	-12	27	-26	100*
COc1ccc(Nc2nc(Nc3ccc(OC)cc3)nc(-n3[nH]c(=O)c(C)c3C)n2)cc1	15	-10	58*	-6	34	3	33
CCOC(=O)C1CCCN(C(=O)c2cc3cc(OC)c(OC)cc3[nH]2)C1 (stereo unspecified)	5	4	7	0	9	1	·
O=C1Nc2ccccc2C1=Nc1ccc(Br)cc1	42*	16	63*	-14	69*	-1	147*
CC(=O)Nc1ccc(S(=O)(=O)N2CCN(CCc3ccccc3)CC2)cc1	-2	8	4	0	7	-4	·
Cc1ccc(S(=O)(=O)Nc2nc3ccccc3nc2Nc2cccc(S(=O)(=O)N3CCCC3)c2)cc1	7	-18	74*	-1	2	5	1
CCCNc1c(N)c(=O)oc2ccccc12	-3	-2	56*	1	2	4	33
Cc1cc(C)c2nc3sc(C(=O)N4CCOCC4)c(N)c3cc2c1	2	33	44*	-10	10	-4	30
CC1CC(=O)Nc2ccccc2N1S(=O)(=O)c1ccc(C#N)cc1 (stereo unspecified)	2	-12	-2	-1	-5	1	·
Cc1cccnc1NC(=O)COc1ccc2c(c1)CCC2	-5	-7	0	-6	2	-1	·
O=C(Nc1nc2ccccc2s1)c1cnccn1	0	-5	20	-7	7	-3	·
COc1ccccc1NC(=O)CSc1nnc(NC(=O)c2ccco2)s1	1	15	17	-2	9	-2	·
NC(=S)NNC(=S)Nc1ccccc1	7	-7	41*	-4	5	-4	53*
